Measurements as given in ChEMBL document CHEMBL4251566 (Eur J Med Chem, 2018).

Key:
[1] = system: Ramos; experiment: Antiproliferative activity against human Ramos cells after 72 hrs by CCK-8 assay
[2] = target: Tyrosine-protein kinase BTK (Homo sapiens, UniProt Q06187); experiment: Inhibition of recombinant full-length N-terminal His-tagged human BTK expressed in baculovirus infected Sf9 insect cells using Poly(4:1 Glu,Tyr) peptide substrate incubated for 60 mins by ADP-Glo luminescence assay
[3] = system: Raji; experiment: Antiproliferative activity against human Raji cells after 72 hrs by CCK-8 assay; format: functional, cell-based
Summary of the method: (§1)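 CCK-8 viability assay. Cells were seeded at 3000/well in RPMI-1640 with 10% FBS at 37 °C, 5% CO2, for 4 h before treatment. Exposure was 72 h at five concentrations (1.25, 5, 10, 20, 40 µM), each in five replicates. Absorbance was read at 450 nm. IC50 came from dose-response curves, as the mean of at least three separate experiments.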

[4] = target: T1, Tyrosine-protein kinase JAK3 (Homo sapiens, UniProt P52333); experiment: Inhibition of recombinant N-terminal GST-tagged human JAK3 (781 to end residues) expressed in baculovirus infected Sf9 insect cells using Poly(4:1 Glu,Tyr) peptide substrate incubated for 60 mins by ADP-Glo luminescence assay
T1 sequence (P52333 whole entry): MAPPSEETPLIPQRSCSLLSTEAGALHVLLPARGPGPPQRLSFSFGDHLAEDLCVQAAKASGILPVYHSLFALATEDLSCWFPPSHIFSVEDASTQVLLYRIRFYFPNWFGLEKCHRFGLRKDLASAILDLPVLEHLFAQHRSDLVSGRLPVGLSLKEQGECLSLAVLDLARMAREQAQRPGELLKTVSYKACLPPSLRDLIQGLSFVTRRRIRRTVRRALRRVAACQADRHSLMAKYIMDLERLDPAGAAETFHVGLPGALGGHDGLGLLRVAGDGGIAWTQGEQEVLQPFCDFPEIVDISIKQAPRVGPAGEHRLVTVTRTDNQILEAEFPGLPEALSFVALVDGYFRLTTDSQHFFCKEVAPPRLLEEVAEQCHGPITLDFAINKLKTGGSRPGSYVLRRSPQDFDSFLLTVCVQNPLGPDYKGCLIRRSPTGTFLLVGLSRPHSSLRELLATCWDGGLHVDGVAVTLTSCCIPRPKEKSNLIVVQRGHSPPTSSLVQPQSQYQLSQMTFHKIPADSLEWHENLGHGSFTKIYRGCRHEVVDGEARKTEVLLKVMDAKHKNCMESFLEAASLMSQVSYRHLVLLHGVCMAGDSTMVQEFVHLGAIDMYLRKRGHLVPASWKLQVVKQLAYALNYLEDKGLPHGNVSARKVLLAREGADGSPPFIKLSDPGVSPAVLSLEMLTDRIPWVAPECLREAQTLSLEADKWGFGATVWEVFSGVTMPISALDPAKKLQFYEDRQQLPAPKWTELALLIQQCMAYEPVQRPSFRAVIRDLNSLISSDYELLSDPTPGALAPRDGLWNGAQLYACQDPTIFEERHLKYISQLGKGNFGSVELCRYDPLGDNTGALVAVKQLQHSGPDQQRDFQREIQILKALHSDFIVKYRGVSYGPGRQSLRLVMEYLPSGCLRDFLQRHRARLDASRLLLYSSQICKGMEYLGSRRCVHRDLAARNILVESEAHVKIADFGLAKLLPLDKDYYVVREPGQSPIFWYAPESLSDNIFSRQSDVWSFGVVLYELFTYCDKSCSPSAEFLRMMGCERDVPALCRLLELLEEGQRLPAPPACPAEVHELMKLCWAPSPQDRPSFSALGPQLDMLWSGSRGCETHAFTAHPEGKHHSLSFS
Summary of the method: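 ADP-Glo luminescent kinase assay. The kinase reaction ran 60 min at room temperature in 1× kinase buffer. ADP-Glo reagent was added to stop the reaction and deplete ATP, followed by 40 min at room temperature. Detection reagent then converted ADP to ATP for a luciferase readout, followed by 30 min at room temperature. Luminescence was integrated over 0.5–1 s, and IC50 came from curve fitting.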

[5] = system: NAMALVA; experiment: Antiproliferative activity against human NAMALWA cells after 72 hrs by CCK-8 assay; format: functional, cell-based; summary of the method: as §1
[6] = system: Ramos; experiment: Induction of apoptosis in human Ramos cells assessed as total apoptosis rate at 10 uM after 72 hrs by Annexin V-FITC/propidium iodide staining based flow cytometry relative to control
[7] = system: Ramos; experiment: Induction of apoptosis in human Ramos cells assessed as early apoptotic cells at 10 uM after 72 hrs by Annexin V-FITC/propidium iodide staining based flow cytometry (reference value: 0.0%); format: functional
[8] = system: Ramos; experiment: Induction of apoptosis in human Ramos cells assessed as necrotic cells at 10 uM after 72 hrs by Annexin V-FITC/propidium iodide staining based flow cytometry (reference value: 0.7%); format: functional
[9] = system: PBMC; experiment: Cytotoxicity against human PBMCs assessed as induction of morphological changes at <10 uM after 24 hrs by AO/PI staining-based phase contrast microscopy; format: cell-based
[10] = system: Ramos; experiment: Induction of apoptosis in human Ramos cells assessed as viable cells at 10 uM after 72 hrs by Annexin V-FITC/propidium iodide staining based flow cytometry (reference value: 98.7%); format: functional; settings: read-out: Activity
[11] = system: Ramos; experiment: Induction of apoptosis in human Ramos cells assessed as late apoptotic cells at 10 uM after 72 hrs by Annexin V-FITC/propidium iodide staining based flow cytometry (reference value: 0.5%); format: functional

Chain of Tyrosine-protein kinase BTK (Q06187 whole entry): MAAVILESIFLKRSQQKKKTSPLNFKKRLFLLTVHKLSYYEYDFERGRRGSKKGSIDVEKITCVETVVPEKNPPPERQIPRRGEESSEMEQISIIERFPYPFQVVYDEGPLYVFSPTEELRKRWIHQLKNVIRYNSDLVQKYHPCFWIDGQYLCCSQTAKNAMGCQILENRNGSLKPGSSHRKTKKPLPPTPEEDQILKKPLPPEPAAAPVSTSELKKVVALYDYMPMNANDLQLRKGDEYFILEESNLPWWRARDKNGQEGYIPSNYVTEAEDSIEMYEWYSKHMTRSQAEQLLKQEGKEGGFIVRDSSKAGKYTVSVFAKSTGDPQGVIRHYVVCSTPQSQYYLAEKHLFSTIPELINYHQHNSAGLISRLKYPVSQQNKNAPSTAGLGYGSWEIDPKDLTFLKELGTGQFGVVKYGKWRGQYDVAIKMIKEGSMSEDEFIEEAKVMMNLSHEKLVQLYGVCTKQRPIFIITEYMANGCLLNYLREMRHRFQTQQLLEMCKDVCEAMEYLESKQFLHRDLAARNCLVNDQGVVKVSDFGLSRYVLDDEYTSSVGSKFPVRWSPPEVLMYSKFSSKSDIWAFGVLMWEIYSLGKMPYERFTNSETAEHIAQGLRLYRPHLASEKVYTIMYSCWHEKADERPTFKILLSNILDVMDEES

In the case of C=CC(=O)Nc1cccc(Nc2nc(Nc3ccc(OC)c(OCCCN4CCOCC4)c3)ncc2F)c1, the IC50 [1] is reported as 11.3 µM, the IC50 [2] is reported as 0.7 nM and the IC50 [3] is reported as 13.9 µM. It also gave an IC50 [4] of 0.95 nM and an IC50 [5] of 3.17 µM.

C=CC(=O)Nc1cccc(Nc2nc(Nc3ccc(OCCCN4CCN(C)CC4)cc3C)ncc2Cl)c1 showed an IC50 [1] of 22.6 µM, an IC50 [2] of 81.7 nM and an IC50 [3] of 25 µM. It also gave an IC50 [4] of 91.1 nM and an IC50 [5] of 24.6 µM.

In the case of C=CC(=O)Nc1cccc(Nc2nc(Nc3ccc(OCCCN4CCN(CC)CC4)cc3C)ncc2F)c1, the IC50 [1] is reported as 18.5 µM, the IC50 [2] is reported as 90 nM and the IC50 [3] is reported as 26 µM. It also gave an IC50 [4] of over 100 nM and an IC50 [5] of 26.6 µM.

C=CC(=O)Nc1cccc(Nc2nc(Nc3ccc(OCCCN4CCOCC4)cc3C)ncc2Cl)c1 showed an IC50 [1] of 18.7 µM, an IC50 [2] of 89.3 nM and an IC50 [3] of 25.5 µM. It also gave an IC50 [4] of over 100 nM and an IC50 [5] of 28 µM.

In the case of C=CC(=O)Nc1cccc(Nc2nc(Nc3ccc(OCCCN4CCN(CC)CC4)cc3C)ncc2Cl)c1, the IC50 [1] is reported as 14.4 µM, the IC50 [2] is reported as over 100 nM and the IC50 [3] is reported as 35.3 µM. The IC50 [4] was over 100 nM and the IC50 [5] was 35.2 µM.

In the case of C=CC(=O)Nc1cccc(Nc2nc(Nc3ccc(OCC(=O)N4CCOCC4)c(OC)c3)ncc2Cl)c1, the IC50 [1] is reported as over 40 µM, the IC50 [2] is reported as 10.5 nM and the IC50 [3] is reported as 22.5 µM. It also gave an IC50 [4] of 21.6 nM and an IC50 [5] of 17.2 µM.

For C=CC(=O)N1CCC[C@@H](n2nc(-c3ccc(Oc4ccccc4)cc3)c3c(N)ncnc32)C1 [IBRUTINIB], the Activity [6] was 47.9%, the Activity [7] was 37% and the IC50 [1] was 6.62 µM. For the same compound, the Activity [8] was 0.1%, the IC50 [3] was 20.9 µM and the Activity [9] was 50%. For the same compound, the viability at 10 µM [10] was 52% and the IC50 [5] was 10.5 µM.

C=CC(=O)Nc1cccc(Nc2nc(Nc3ccc(OCC(=O)N4CCOCC4)c(OC)c3)ncc2F)c1 was tested, and the IC50 [1] was over 40 µM, the IC50 [2] was 17.1 nM and the IC50 [3] was 11.2 µM. It also gave an IC50 [4] of 11.2 nM and an IC50 [5] of 15 µM.

C=CC(=O)Nc1cccc(Nc2nc(Nc3ccc(OCCCN4CCOCC4)c(Cl)c3)ncc2Cl)c1 showed an IC50 [1] of 2 µM, an IC50 [2] of 0.7 nM and an IC50 [3] of 22.5 µM. For the same compound, the IC50 [4] was 1.06 nM and the IC50 [5] was 19.4 µM.

C=CC(=O)Nc1cccc(Nc2nc(Nc3ccc(OCC(=O)N4CCOCC4)cc3)ncc2Cl)c1 showed an IC50 [1] of 25.6 µM, an IC50 [2] of 1 nM and an IC50 [3] of 5.68 µM. The IC50 [4] was 1.39 nM and the IC50 [5] was 4.42 µM.

C=CC(=O)Nc1cccc(Nc2nc(Nc3ccc(OCCCN4CCN(CC)CC4)c(Cl)c3)ncc2Cl)c1 gave an IC50 [1] of 5.72 µM, an IC50 [2] of 0.5 nM and an IC50 [3] of 11.4 µM. For the same compound, the IC50 [4] was 0.91 nM and the IC50 [5] was 2.41 µM.

With C=CC(=O)Nc1cccc(Nc2nc(Nc3ccc(OC)c(OCCCN4CCOCC4)c3)ncc2Cl)c1 the IC50 [1] was 7.31 µM, the IC50 [2] was 0.8 nM and the IC50 [3] was 3.86 µM. It also gave an IC50 [4] of 0.69 nM and an IC50 [5] of 5.17 µM.

C=CC(=O)Nc1cccc(Nc2nc(Nc3ccc(OCCCN4CCOCC4)c(OC)c3)ncc2Cl)c1 showed an IC50 [1] of 2.49 µM, an IC50 [2] of 31.3 nM and an IC50 [3] of 5.92 µM. For the same compound, the IC50 [4] was 6.77 nM and the IC50 [5] was 14.4 µM.

For C=CC(=O)Nc1cccc(Nc2nc(Nc3ccc(OCCOC)cc3)ncc2F)c1 [SPEBRUTINIB], the Activity [6] was 41.5%, the Activity [7] was 21.1% and the IC50 [1] was 14.2 µM. The Activity [8] was 4.3%, the IC50 [3] was 25.3 µM and the IC50 [4] was 22.5 nM. The viability at 10 µM [10] was 54.2%, the IC50 [5] was 3.42 µM and the Activity [11] was 20.4%.
